Reference: ChEMBL document CHEMBL5030505, “Assessment of NR4A Ligands That Directly Bind and Modulate the Orphan Nuclear Receptor Nurr1” (J Med Chem, 2020)
Calls of active or inactive are those of the source.

Experiments:
Format in all cases: cell-based
HEK293T = assay: Modulation of Gal4-fused VP16 expressed in HEK293T cells co-transfected with UAS repoter gene assessed as decrease in luciferase activity at 5 to 100 uM incubated for 18 hrs by luciferase reporter gene assay; settings: Human alphaherpesvirus 2, filed as modulator, dose 5-100 µM
Outline: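 Cells in 10-cm dishes were transfected with Gal4-VP16 expression plasmid (2 μg) plus 5xUAS-luciferase reporter (2 μg) for 18 h. They were replated at 10,000 cells/well for 4 h, then given ligand or vehicle (water, ethanol or DMSO) in quadruplicate for 18 h. Luciferase was read with Britelite Plus. Fold change is versus vehicle-treated cells, with one-way ANOVA versus vehicle.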

[1] = biological target: Nuclear receptor subfamily 4 group A member 2 (Homo sapiens) (UniProt P43354); assay: Modulation of full length human Nurr1 expressed in SK-N-BE(2) cells co-transfected with RXRalpha and luciferase reporter plasmid harboring NBRE response element assessed as increase in luciferase activity at 1.95 to 125 uM incubated for 18 hrs by luciferase reporter gene assay; settings: SKNBE2, filed as modulator, dose 1.95-125 µM
Outline: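 SK-N-BE(2)-C cells were kept in 1:1 EMEM/F12 with 10% FBS at 37°C and 5% CO2. They were cotransfected with full-length Nurr1 (1 μg), full-length RXRα (1 μg) and 3xNBRE- or 3xNurRE-luc reporter (6 μg) for 18 h, replated at 10,000 cells/well for 4 h, and then treated with ligand or vehicle in quadruplicate for 18 h. The readout was luciferase luminescence as fold over vehicle, reported as mean ± s.e.m. (n=4) from 2 independent experiments, one-way ANOVA.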

[2] = biological target: Nuclear receptor subfamily 4 group A member 2 (Homo sapiens) (UniProt P43354); assay: Modulation of full length human Nurr1 expressed in HEK293T cells co-transfected with RXRalpha and luciferase reporter plasmid harboring NBRE response element assessed as decrease in luciferase activity at 1.95 to 125 uM incubated for 18 hrs by luciferase reporter gene assay; settings: filed as modulator, dose 1.95-125 µM
Outline: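 Full-length Nurr1 plasmid, alone (2 μg) or 1 μg plus full-length RXRα (1 μg), cotransfected with 3xNBRE- or 3xNurRE-luciferase reporter (6 μg) using Lipofectamine 2000, 18 h. Cells replated at 10,000/well for 4 h. Four ligand concentrations, or vehicle (water, ethanol or DMSO), added in quadruplicate for 18 h. Luciferase read. Fold change vs vehicle, mean ± s.e.m., one-way ANOVA vs vehicle.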

[3] = biological target: Nuclear receptor subfamily 4 group A member 2 (Homo sapiens) (UniProt P43354); assay: Modulation of full length human Nurr1 expressed in SK-N-BE(2) cells co-transfected with luciferase reporter plasmid harboring NBRE response element assessed as increase in luciferase activity at 1.95 to 125 uM incubated for 18 hrs by luciferase reporter gene assay; settings: SKNBE2, filed as modulator, dose 1.95-125 µM
Outline: (§1)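 Transfection of SK-N-BE(2)-C cells (1:1 EMEM/F12, 10% FBS, 37°C, 5% CO2) used full-length Nurr1 alone (2 μg, no RXRα) with 3xNBRE- or 3xNurRE-luciferase reporter (6 μg) for 18 h. Cells were replated at 10,000/well for 4 h, then exposed to ligand or vehicle in quadruplicate for 18 h. Luminescence was expressed as fold over vehicle, as mean ± s.e.m. (n=4) from 2 independent experiments, one-way ANOVA against vehicle.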

[4] = biological target: Nuclear receptor subfamily 4 group A member 2 (Homo sapiens) (UniProt P43354); assay: Modulation of full length human Nurr1 expressed in SK-N-BE(2) cells co-transfected with luciferase reporter plasmid harboring NurRE response element assessed as increase in luciferase activity at 1.95 to 125 uM incubated for 18 hrs by luciferase reporter gene assay; settings: SKNBE2, filed as modulator, dose 1.95-125 µM; outline: as §1
[5] = biological target: Nuclear receptor subfamily 4 group A member 2 (Homo sapiens) (UniProt P43354); assay: Modulation of full length human Nurr1 expressed in SKNBE(2) cells co-transfected with RXRalpha and luciferase reporter plasmid harboring NurRE response element assessed as decrease in luciferase activity at 1.56 to 6.25 uM incubated for 18 by luciferase reporter gene assay; settings: SKNBE2, filed as modulator, dose 1.56-6.25 µM, time 18.0 hrs
[6] = biological target: Nuclear receptor subfamily 4 group A member 2 (Homo sapiens) (UniProt P43354); assay: Modulation of full length human Nurr1 expressed in SKNBE(2) cells co-transfected with luciferase reporter plasmid harboring NurRE response element assessed as decrease in luciferase activity at 1.56 to 6.25 uM incubated for 18 by luciferase reporter gene assay; settings: SKNBE2, filed as modulator, dose 1.56-6.25 µM, time 18.0 hrs
Outline: (§2)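 Cells transfected (Lipofectamine 2000, 18 h) with full-length Nurr1 expression plasmid (2 μg) and 3xNBRE- or 3xNurRE-luciferase reporter (6 μg), no internal control normalisation; replated 10,000 cells/well, 4 h; ligand or vehicle in quadruplicate for 18 h; Britelite Plus luminescence as fold change over vehicle. Mean ± s.e.m. (n=4); one-way ANOVA versus vehicle.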

[7] = biological target: Nuclear receptor subfamily 4 group A member 2 (Homo sapiens) (UniProt P43354); assay: Modulation of full length human Nurr1 expressed in SKNBE(2) cells co-transfected with luciferase reporter plasmid harboring NBRE response element assessed as decrease in luciferase activity at 1.56 to 6.25 uM incubated for 18 by luciferase reporter gene assay; settings: SKNBE2, filed as modulator, dose 1.56-6.25 µM, time 18.0 hrs; outline: as §2
[8] = biological target: Nuclear receptor subfamily 4 group A member 2 (Homo sapiens) (UniProt P43354); assay: Modulation of full length human Nurr1 expressed in PC12 cells co-transfected with RXRalpha and luciferase reporter plasmid harboring NurRE response element assessed as decrease in luciferase activity at 1.56 to 6.25 uM incubated for 18 by luciferase reporter gene assay; settings: PC-12, filed as modulator, dose 1.56-6.25 µM, time 18.0 hrs
[9] = biological target: Nuclear receptor subfamily 4 group A member 2 (Homo sapiens) (UniProt P43354); assay: Modulation of full length human Nurr1 expressed in SKNBE(2) cells co-transfected with luciferase reporter plasmid harboring NBRE response element assessed as increase in luciferase activity at 1.56 to 6.25 uM incubated for 18 by luciferase reporter gene assay; settings: SKNBE2, filed as modulator, dose 1.56-6.25 µM, time 18.0 hrs; outline: as §2
[10] = biological target: Nuclear receptor subfamily 4 group A member 2 (Homo sapiens) (UniProt P43354); assay: Modulation of full length human Nurr1 expressed in HEK293T cells co-transfected with luciferase reporter plasmid harboring NurRE response element assessed as decrease in luciferase activity at 1.56 to 6.25 uM incubated for 18 by luciferase reporter gene assay; settings: filed as modulator, dose 1.56-6.25 µM, time 18.0 hrs; outline: as §2
[11] = biological target: Nuclear receptor subfamily 4 group A member 2 (Homo sapiens) (UniProt P43354); assay: Modulation of full length human Nurr1 expressed in HEK293T cells co-transfected with RXRalpha and luciferase reporter plasmid harboring NBRE response element assessed as increase in luciferase activity at 1.56 to 6.25 uM incubated for 18 by luciferase reporter gene assay; settings: filed as modulator, dose 1.56-6.25 µM, time 18.0 hrs
[12] = biological target: Nuclear receptor subfamily 4 group A member 2 (Homo sapiens) (UniProt P43354); assay: Modulation of full length human Nurr1 expressed in PC12 cells co-transfected with RXRalpha and luciferase reporter plasmid harboring NBRE response element assessed as decrease in luciferase activity at 1.56 to 6.25 uM incubated for 18 by luciferase reporter gene assay; settings: PC-12, filed as modulator, dose 1.56-6.25 µM, time 18.0 hrs
[13] = biological target: Nuclear receptor subfamily 4 group A member 2 (Homo sapiens) (UniProt P43354); assay: Modulation of full length human Nurr1 expressed in HEK293T cells co-transfected with RXRalpha and luciferase reporter plasmid harboring NurRE response element assessed as increase in luciferase activity at 1.56 to 6.25 uM incubated for 18 by luciferase reporter gene assay; settings: filed as modulator, dose 1.56-6.25 µM, time 18.0 hrs
[14] = biological target: Nuclear receptor subfamily 4 group A member 2 (Homo sapiens) (UniProt P43354); assay: Modulation of full length human Nurr1 expressed in PC12 cells co-transfected with RXRalpha and luciferase reporter plasmid harboring NurRE response element assessed as increase in luciferase activity at 1.56 to 6.25 uM incubated for 18 by luciferase reporter gene assay; settings: PC-12, filed as modulator, dose 1.56-6.25 µM, time 18.0 hrs
[15] = biological target: Nuclear receptor subfamily 4 group A member 2 (Homo sapiens) (UniProt P43354); assay: Modulation of full length human Nurr1 expressed in SKNBE(2) cells co-transfected with RXRalpha and luciferase reporter plasmid harboring NBRE response element assessed as increase in luciferase activity at 1.56 to 6.25 uM incubated for 18 by luciferase reporter gene assay; settings: SKNBE2, filed as modulator, dose 1.56-6.25 µM, time 18.0 hrs

Measured: Activity

Sequence of Nuclear receptor subfamily 4 group A member 2 (Homo sapiens) (P43354 whole entry): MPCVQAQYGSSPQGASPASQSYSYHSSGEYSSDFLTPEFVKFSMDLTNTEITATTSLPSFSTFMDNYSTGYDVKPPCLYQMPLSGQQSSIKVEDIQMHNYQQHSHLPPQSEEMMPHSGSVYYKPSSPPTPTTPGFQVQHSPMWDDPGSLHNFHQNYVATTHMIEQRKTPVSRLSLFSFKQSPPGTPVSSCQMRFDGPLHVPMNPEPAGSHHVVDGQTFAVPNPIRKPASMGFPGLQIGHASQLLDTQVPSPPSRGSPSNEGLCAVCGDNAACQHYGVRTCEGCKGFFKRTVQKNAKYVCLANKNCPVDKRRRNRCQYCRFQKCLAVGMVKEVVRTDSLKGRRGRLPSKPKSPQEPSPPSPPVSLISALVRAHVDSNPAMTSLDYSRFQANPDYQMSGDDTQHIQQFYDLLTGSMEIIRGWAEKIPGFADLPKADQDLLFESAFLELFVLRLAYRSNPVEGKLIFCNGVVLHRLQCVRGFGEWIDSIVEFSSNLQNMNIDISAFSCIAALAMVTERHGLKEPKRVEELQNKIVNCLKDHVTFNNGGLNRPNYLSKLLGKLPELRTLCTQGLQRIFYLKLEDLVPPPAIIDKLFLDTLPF

CCCCCCCC(=O)c1c(O)cc(O)cc1CC(=O)OCC [CYTOSPORONE B]
active: HEK293T

CCN(CC)CCCC(C)Nc1ccnc2cc(Cl)ccc12 (stereo not given) [CHLOROQUINE]
active: [1] | [2] | [3] | [4]

CC1=C(O)C(=O)C=C2C1=CC=C1[C@@]2(C)CC[C@@]2(C)[C@@H]3C[C@](C)(C(=O)O)CC[C@]3(C)CC[C@]12C [CELASTROL]
not listed: HEK293T | [1] | [2] | [3] | [4]
active: all other assays above

CCN(CC)Cc1cc(Nc2ccnc3cc(Cl)ccc23)ccc1O [AMODIAQUINE]
active: [1] | [2] | [3] | [4]
